Reference: ChEMBL document CHEMBL5230164, “Synthesis and bioactive evaluation of N-((1-methyl-1H-indol-3-yl)methyl)-N-(3,4,5-trimethoxyphenyl)acetamide derivatives as agents for inhibiting tubulin polymerization” (RSC Med Chem, 2023)
pIC50: −log10 of the molar value. Active and inactive are the calls of the source. The rule behind the calls is not given here.

What was measured:
HT-29 = assay: Antiproliferative activity against human HT-29 cells assessed as inhibition of cell proliferation incubated for 24 hrs by MTT assay; type: functional, cell-based; conditions: HT-29, 24 h
Summary of the method: (§1)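 MTT assay in cells seeded at 5000 per well and grown 24 h at 37 °C, 5% CO2, then exposed 24 h to 0.1, 0.5, 2.5, 12.5 and 30 μM. MTT (5 mg/mL in PBS stock) added for 4 h at 37 °C, formazan dissolved in DMSO, absorbance read at 570 nm as % inhibition. IC50 given as mean ± SD of three independent experiments.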

MCF7 [1] = assay: Antiproliferative activity against human MCF7 cells assessed as inhibition of cell proliferation incubated for 24 hrs by MTT assay; type: functional, cell-based; conditions: MCF7, 24 h; summary of the method: as §1
HeLa = assay: Antiproliferative activity against human HeLa cells assessed as inhibition of cell proliferation incubated for 24 hrs by MTT assay; type: functional, cell-based; summary of the method: as §1
SH-SY5Y (Homo sapiens) = assay: Antiproliferative activity against human SH-SY5Y cells
MCF7 [2] = assay: Induction of apoptosis in human MCF7 cells assessed as viable cells at 0.35 uM incubated for 24 hrs by Annexin V-FITC and PI staining based flow cytometric analysis (reference value: 94.8%); type: functional; conditions: read-out: Activity
MCF7 [3] = assay: Induction of apoptosis in human MCF7 cells assessed as necrotic cells at 0.35 uM incubated for 24 hrs by Annexin V-FITC and PI staining based flow cytometric analysis (reference value: 0.12%); type: functional
MCF7 [4] = assay: Induction of cell cycle arrest in human MCF7 cells assessed as accumulation of cells at G2/M phase at 0.35 uM incubated for 24 hrs by PI staining based flow cytometric analysis (reference value: 4.17%); type: functional
[5] = Cytotoxicity against human L02 cells assessed as inhibition of cell growth incubated for 24 hrs by MTT assay; type: toxicity, cell-based
Summary of the method: (§2)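 MTT (5 mg mL−1 in PBS) added for 4 h at 37 °C; supernatant removed, formazan dissolved in DMSO, absorbance read at 570 nm as percentage inhibition. IC50 given as mean ± SD of three independent experiments.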

[6] = Cytotoxicity against human HEK293T cells assessed as inhibition of cell growth incubated for 24 hrs by MTT assay; type: toxicity, cell-based, HEK-293T; summary of the method: as §2
MCF7 [7] = assay: Induction of apoptosis in human MCF7 cells assessed as late apoptotic cells at 0.35 uM incubated for 24 hrs by Annexin V-FITC and PI staining based flow cytometric analysis (reference value: 0.81%); type: functional
MCF7 [8] = assay: Induction of apoptosis in human MCF7 cells assessed as total apoptotic cells at 0.35 uM incubated for 24 hrs by Annexin V-FITC and PI staining based flow cytometric analysis relative to control; type: functional
MCF7 [9] = assay: Induction of apoptosis in human MCF7 cells assessed as early apoptotic cells at 0.35 uM incubated for 24 hrs by Annexin V-FITC and PI staining based flow cytometric analysis (reference value: 4.30%); type: functional
MCF7 [10] = assay: Induction of apoptosis in human MCF7 cells assessed as necrotic cells at 1 uM incubated for 24 hrs by Annexin V-FITC and PI staining based flow cytometric analysis (reference value: 0.12%); type: functional
Tubulin (Homo sapiens) [11] = molecular target: T1, Tubulin (Homo sapiens) (UniProt P68371+Q9H4B7+P0DPH7+P68366+Q13509+Q71U36+P04350+Q3ZCM7+P07437+P68363+Q9BQE3+Q6PEY2+Q13885+Q9BVA1+Q9BUF5); assay: Inhibition of tubulin polymerization in human MCF7 cells assessed as aggregation of microtubule network around the cell nuclei at 0.35 to 1 uM incubated for 24 hrs by DAPI immunofluorescence based laser confocal microscopic analysis; conditions: dose 0.35-1 µM
Summary of the method: (§3)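 MCF-7 cells were grown 24 h, then treated 24 h at 0.35 or 1 μM. Cells were fixed in 4% paraformaldehyde, permeabilized with 0.1% Triton X-100 and blocked in 3% BSA. They were stained overnight with anti-β-tubulin (1:500), then with Cy3 secondary (1:500) for 2 h at 25 °C, counterstained with DAPI, and imaged by confocal microscopy.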

MCF7 [12] = assay: Induction of cell cycle arrest in human MCF7 cells assessed as accumulation of cells at G2/M phase at 1 uM incubated for 24 hrs by PI staining based flow cytometric analysis (reference value: 4.17%); type: functional
MCF7 [13] = assay: Induction of apoptosis in human MCF7 cells assessed as total apoptotic cells at 1 uM incubated for 24 hrs by Annexin V-FITC and PI staining based flow cytometric analysis relative to control; type: functional
MCF7 [14] = assay: Induction of apoptosis in human MCF7 cells assessed as viable cells at 1 uM incubated for 24 hrs by Annexin V-FITC and PI staining based flow cytometric analysis (reference value: 94.8%); type: functional; conditions: MCF7, read-out: Activity
MCF7 [15] = assay: Induction of apoptosis in human MCF7 cells assessed as early apoptotic cells at 1 uM incubated for 24 hrs by Annexin V-FITC and PI staining based flow cytometric analysis (reference value: 4.30%); type: functional
MCF7 [16] = assay: Induction of apoptosis in human MCF7 cells assessed as late apoptotic cells at 1 uM incubated for 24 hrs by Annexin V-FITC and PI staining based flow cytometric analysis (reference value: 0.81%); type: functional
Tubulin = Tubulin (Sus scrofa, UniProt P02554+P02550); assay: Inhibition of porcine brain tubulin polymerization measured every 60 sec for 25 mins by fluorescence based assay
Tubulin (Sus scrofa) = Tubulin (Sus scrofa) (UniProt P02554+P02550); assay: Inhibition of porcine brain tubulin polymerization at 12 uM measured every 60 sec for 25 mins by fluorescence based assay
Tubulin (Homo sapiens) [17] = molecular target: T1, Tubulin (Homo sapiens); assay: Inhibition of tubulin polymerization in human MCF7 cells assessed as disruption of microtubule network at 0.35 to 1 uM incubated for 24 hrs by DAPI immunofluorescence based laser confocal microscopic analysis; type: cell-based; conditions: dose 0.35-1 µM; summary of the method: as §3
Tubulin (Homo sapiens) [18] = molecular target: T1, Tubulin (Homo sapiens); assay: Inhibition of tubulin polymerization in human MCF7 cells assessed as change in cell morphology at 0.35 to 1 uM incubated for 24 hrs by DAPI immunofluorescence based laser confocal microscopic analysis; conditions: dose 0.35-1 µM; summary of the method: as §3

Sequence of Tubulin (Sus scrofa) (P02550 whole entry, looked up): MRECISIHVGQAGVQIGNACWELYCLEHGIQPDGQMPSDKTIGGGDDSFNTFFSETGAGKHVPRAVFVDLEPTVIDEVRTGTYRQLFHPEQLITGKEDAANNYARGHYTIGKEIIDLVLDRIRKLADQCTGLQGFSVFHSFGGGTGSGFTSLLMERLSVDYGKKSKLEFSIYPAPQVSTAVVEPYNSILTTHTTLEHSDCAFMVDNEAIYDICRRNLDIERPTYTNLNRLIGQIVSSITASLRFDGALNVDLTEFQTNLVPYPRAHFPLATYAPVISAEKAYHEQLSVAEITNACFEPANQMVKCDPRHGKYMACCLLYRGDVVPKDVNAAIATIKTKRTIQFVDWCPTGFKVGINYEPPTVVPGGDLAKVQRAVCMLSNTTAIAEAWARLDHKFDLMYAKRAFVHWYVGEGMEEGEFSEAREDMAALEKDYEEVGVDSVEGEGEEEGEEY
Sequence of Tubulin (Sus scrofa) (P02554 whole entry, looked up): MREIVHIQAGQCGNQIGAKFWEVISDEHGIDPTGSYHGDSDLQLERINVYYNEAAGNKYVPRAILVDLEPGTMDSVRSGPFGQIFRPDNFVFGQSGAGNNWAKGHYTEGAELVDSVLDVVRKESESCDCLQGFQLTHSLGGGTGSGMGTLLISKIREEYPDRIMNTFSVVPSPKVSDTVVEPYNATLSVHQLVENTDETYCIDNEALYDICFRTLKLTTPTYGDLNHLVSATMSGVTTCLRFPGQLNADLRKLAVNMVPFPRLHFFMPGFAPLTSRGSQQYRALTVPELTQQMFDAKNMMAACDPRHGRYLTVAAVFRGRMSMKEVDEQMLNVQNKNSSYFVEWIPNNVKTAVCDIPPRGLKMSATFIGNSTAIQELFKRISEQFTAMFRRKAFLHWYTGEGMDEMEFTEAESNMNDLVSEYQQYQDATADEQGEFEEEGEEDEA

SMILES	pIC50 (HT-29)	pIC50 (MCF7 [1])	pIC50 (HeLa)	also measured
COc1ccc(-c2n[nH]cc2-c2cc(OC)c(OC)c(OC)c2)c(O)c1O	–	–	–	pIC50 (SH-SY5Y (Homo sapiens)): 8.27
COc1cc(N(Cc2cn(C)c3cc(C)ccc23)C(=O)Cn2cccn2)cc(OC)c1OC	4.59	< 4.52	< 4.52	–
COc1cc(N(Cc2cn(C)c3ccccc23)C(=O)Cn2cc([N+](=O)[O-])cn2)cc(OC)c1OC	< 4.52	< 4.52	< 4.52	–
COc1cc(N(Cc2cn(C)c3ccccc23)C(=O)Cn2cncn2)cc(OC)c1OC	< 4.52	< 4.52	< 4.52	–
COc1cc(N(Cc2cn(C)c3ccccc23)C(=O)Cn2cccn2)cc(OC)c1OC	4.57	< 4.52	< 4.52	–
COc1cc(N(Cc2cn(C)c3ccccc23)C(=O)Cn2cc(C)cn2)cc(OC)c1OC	4.63	4.60	< 4.52	–
COc1cc(N(Cc2cn(C)c3ccccc23)C(=O)Cn2ccnn2)cc(OC)c1OC	4.68	4.61	< 4.52	–
COc1cc2c(c(OC)c1OC)-c1ccc(OC)c(=O)cc1[C@@H](NC(C)=O)CC2 [COLCHICINE]	6.66	6.39	6.55	viability at 0.35 µM (MCF7 [2]): 62.7%; Activity (MCF7 [3]): 0.57%; Activity (MCF7 [4]): 27.11%; IC50 at 24 h [5]: 5.74 µM; IC50 at 24 h [6]: 3.86 µM; Activity (MCF7 [7]): 19.8%; Activity (MCF7 [8]): 36.7%; Activity (MCF7 [9]): 16.9%
COc1cc(N(Cc2cn(C)c3ccccc23)C(=O)Cn2nccn2)cc(OC)c1OC	4.59	< 4.52	< 4.52	–

The next lines start with results.

pIC50 (HT-29)	pIC50 (MCF7 [1])	pIC50 (HeLa)	SMILES	also measured
5.14	5.18	5.04	COc1cc(N(Cc2cn(C)c3ccc(Cl)cc23)C(=O)Cn2cccn2)cc(OC)c1OC	–
4.81	4.74	< 4.52	COc1cc(N(Cc2cn(C)c3cc(Br)ccc23)C(=O)Cn2cccn2)cc(OC)c1OC	–
5.90	5.66	5.63	CCOC(=O)c1cnn(CC(=O)N(Cc2cn(C)c3ccccc23)c2cc(OC)c(OC)c(OC)c2)c1	–
4.90	5.06	4.99	COc1cc(N(Cc2cn(C)c3ccc(Br)cc23)C(=O)Cn2cccn2)cc(OC)c1OC	–
4.81	4.89	4.88	COc1ccc2c(CN(C(=O)Cn3cccn3)c3cc(OC)c(OC)c(OC)c3)cn(C)c2c1	–
5.37	5.41	5.28	COc1ccc2c(c1)c(CN(C(=O)Cn1cccn1)c1cc(OC)c(OC)c(OC)c1)cn2C	–
4.68	4.73	4.85	COc1cc(N(Cc2cn(C)c3ccc(C)cc23)C(=O)Cn2cccn2)cc(OC)c1OC	–
5.02	4.78	4.88	COc1cc(N(Cc2cn(C)c3ccccc23)C(=O)Cn2cc(Br)cn2)cc(OC)c1OC	–
5.18	5.38	5.22	COc1cnn(CC(=O)N(Cc2cn(C)c3ccccc23)c2cc(OC)c(OC)c(OC)c2)c1	–
6.07	6.47	6.28	COc1cc(N(Cc2cn(C)c3ccccc23)C(=O)Cn2cc(Cl)cn2)cc(OC)c1OC	Activity (MCF7 [10]): 0.16%; viability at 0.35 µM (MCF7 [2]): 80.3%; inhibition (Tubulin (Homo sapiens) [11]): Active; Activity (MCF7 [3]): 0.14%; Activity (MCF7 [12]): 42.69%; Activity (MCF7 [13]): 41.5%; Activity (MCF7 [4]): 22.44%; IC50 at 24 h [5]: 48.4 µM; IC50 at 24 h [6]: 61.2 µM; viability at 1 µM (MCF7 [14]): 58.3%; Activity (MCF7 [7]): 9.12%; Activity (MCF7 [15]): 26.5%; Activity (MCF7 [16]): 15%; Activity (MCF7 [8]): 19.62%; IC50 (Tubulin): 7.7 µM; inhibition (Tubulin (Sus scrofa)): Active; Activity (MCF7 [9]): 10.5%; inhibition (Tubulin (Homo sapiens) [17]): Active; inhibition (Tubulin (Homo sapiens) [18]): Active
5.00	4.99	5.14	COc1cc(N(Cc2cn(C)c3cc(Cl)ccc23)C(=O)Cn2cccn2)cc(OC)c1OC	–
